Assay results as given in ChEMBL document CHEMBL4028895, “Structure-Activity Relationships and Biological Characterization of a Novel, Potent, and Serum Stable C-X-C Chemokine Receptor Type 4 (CXCR4) Antagonist” (J Med Chem, 2017).
Blank lines part the entries; values can stand above or below the compound they belong to. Activity calls are given as the source filed them. The rule behind the calls is not given here. Positions of bridges follow the written chain, without caps; N, C: chain ends. Non-standard residues stand in square brackets, D forms with d. Residues, ends and D or L forms follow the SMILES beside them. 2Nal = N[C@@H](Cc1ccc2ccccc2c1)C(=O)O; Pen = CC(C)(S)[C@H](N)C(=O)O

How the values were obtained:
[1] = target: T1, C-X-C chemokine receptor type 4 (Homo sapiens, UniProt P61073); assay: Inhibition of anti-CXCR4 PE antibody clone 12G5 binding to CXCR4 in human CCRF-CEM cells preincubated for 30 mins followed by anti-CXCR4 PE antibody clone 12G5 addition measured after 30 mins by flow cytometric method; type: cell-based
Outline: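 5×10^5 CCRF-CEM cells (human T leukemia, CXCR4-overexpressing) were preincubated with peptide (10 pM–10 μM) in PBS with 0.2% BSA and 0.1% NaN3 for 30 min at 37 °C, 5% CO2. They were then labeled 30 min with anti-CXCR4 PE antibody (clone 12G5) and read by flow cytometry.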

[2] = Metabolic stability in 90% human serum assessed as parent compound remaining at 1 mM measured at 15 mins by ESI-RP-HPLC method; type: ADME, cell-free; conditions: read-out: Stability
Outline: (§1)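 Peptide water solution (1 mM, 10 μL) mixed with 90 μL human serum, giving 0.1 mM peptide in 90% serum, at 37 °C. Aliquots taken at 0, 15, 30, 60, 90 and 120 min. Proteins precipitated with ACN (0.1% TFA) and spun 12 000 rpm, 15 min, 4 °C. Supernatant run on ESI-RP-HPLC; relative amount from A230 peak integration.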

[3] = Metabolic stability in 90% human serum assessed as parent compound remaining at 1 mM measured at 30 mins by ESI-RP-HPLC method; type: ADME, cell-free; conditions: read-out: Stability; outline: as §1
[4] = Metabolic stability in 90% human serum assessed as parent compound remaining at 1 mM measured at 60 mins by ESI-RP-HPLC method; type: ADME, cell-free; conditions: read-out: Stability; outline: as §1
[5] = Metabolic stability in 90% human serum assessed as parent compound remaining at 1 mM measured at 90 mins by ESI-RP-HPLC method; type: ADME, cell-free; conditions: read-out: Stability; outline: as §1
[6] = Metabolic stability in 90% human serum assessed as parent compound remaining at 1 mM measured at 120 mins by ESI-RP-HPLC method; type: ADME, cell-free; conditions: read-out: Stability; outline: as §1
[7] = target: T1, C-X-C chemokine receptor type 4; assay: Displacement of [125I]-CXCL12 from CXCR4 in human CCRF-CEM cells after 1 hr by gamma counting method; type: cell-based
Outline: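 CCRF-CEM cells suspended in binding buffer (PBS, 5 mM MgCl2, 1 mM CaCl2, 0.25% BSA, pH 7.4) with competitor from 10 pM to 10 μM and 60 pM 125I-CXCL12 (2200 Ci/mmol) tracer. Bound radioactivity counted on a γ counter after 1 h at 4 °C, expressed as percent of total counts. One-site fit gave IC50; mean ± SD of three experiments.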

[8] = target: T1, C-X-C chemokine receptor type 4; conditions: 10 nM
[9] = target: T2, C-X-C chemokine receptor type 3 (Homo sapiens) (UniProt P49682); assay: Inhibition of anti-CXCR3 FITC antibody clone 1C6/clone 49801 binding to CXCR3 in human COLO205 cells at 0.01 to 10 uM preincubated for 30 mins followed by anti-CXCR3 FITC antibody clone 1C6/clone 49801 addition measured after 30 mins by flow cytometric method; type: cell-based
T2 sequence (whole entry): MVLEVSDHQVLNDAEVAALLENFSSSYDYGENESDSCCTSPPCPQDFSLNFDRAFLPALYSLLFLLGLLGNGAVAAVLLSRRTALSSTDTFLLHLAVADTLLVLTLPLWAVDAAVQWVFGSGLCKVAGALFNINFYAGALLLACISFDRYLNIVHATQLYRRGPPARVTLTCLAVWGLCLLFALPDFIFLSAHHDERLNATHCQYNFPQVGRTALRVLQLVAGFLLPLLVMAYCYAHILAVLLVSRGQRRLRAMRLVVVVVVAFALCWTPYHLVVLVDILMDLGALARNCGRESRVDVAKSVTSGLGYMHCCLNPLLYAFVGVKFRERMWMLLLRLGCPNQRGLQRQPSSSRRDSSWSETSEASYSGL
Outline: (§2)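 Selectivity runs: peptide preincubated 30 min at 37 °C, 5% CO2 in PBS with 0.2% BSA and 0.1% NaN3, then cells labeled with receptor antibody and read by flow cytometry. CXCR3: COLO205 colorectal cells, anti-CXCR3 FITC antibody. CXCR7: MCF-7 breast cells, anti-CXCR7 APC antibody (clone 11G8). Results given as mean ± SD.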

[10] = target: Atypical chemokine receptor 3 (Homo sapiens) (UniProt P25106); assay: Inhibition of anti-CXCR7 APC antibody clone 11G8 binding to CXCR7 in human MCF7 cells at 0.01 to 10 uM preincubated for 30 mins followed by anti-CXCR7 APC antibody clone 11G8 addition measured after 30 mins by flow cytometric method; type: cell-based; outline: as §2
[11] = target: T1, C-X-C chemokine receptor type 4; conditions: 1 to 100 nM
[12] = target: T1, C-X-C chemokine receptor type 4; conditions: 10 nM; remark: listed apart in the source
[13] = target: T1, C-X-C chemokine receptor type 4; conditions: 10 nM; remark: listed apart in the source
Serum [14] = assay: Drug level in 90% human serum treated with (4R,7S,10S,13S,16R)-16-((S)-2-((S)-2-amino-5-guanidinopentanamido)propanamido)-7,10-dibenzyl-13-(3-guanidinopropyl)-6,9,12,15-tetraoxo-1,2-dithia-5,8,11,14-tetraazacycloheptadecane-4-carboxylic acid at 1 mM after 30 mins by ESI-RP-HPLC method; type: ADME, cell-free; conditions: 0.5 h, 1000 µM; outline: as §1
Serum [15] = assay: Drug level in 90% human serum treated with (4R,7S,10S,13S,16R)-16-((S)-2-((S)-2-amino-5-guanidinopentanamido)propanamido)-7,10-dibenzyl-13-(3-guanidinopropyl)-6,9,12,15-tetraoxo-1,2-dithia-5,8,11,14-tetraazacycloheptadecane-4-carboxylic acid at 1 mM after 15 mins by ESI-RP-HPLC method; type: ADME, cell-free; conditions: 0.25 h, 1000 µM; outline: as §1

T1 sequence (P61073 whole entry): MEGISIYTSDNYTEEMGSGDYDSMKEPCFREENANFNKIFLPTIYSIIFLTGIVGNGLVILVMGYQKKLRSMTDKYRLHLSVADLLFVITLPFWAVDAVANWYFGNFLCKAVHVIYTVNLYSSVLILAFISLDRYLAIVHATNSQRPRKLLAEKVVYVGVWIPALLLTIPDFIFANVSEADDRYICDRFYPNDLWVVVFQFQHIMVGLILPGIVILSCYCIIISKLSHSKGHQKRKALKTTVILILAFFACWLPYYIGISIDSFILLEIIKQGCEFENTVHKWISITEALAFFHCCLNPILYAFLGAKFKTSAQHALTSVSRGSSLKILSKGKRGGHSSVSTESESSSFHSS
Atypical chemokine receptor 3 (Homo sapiens), sequence (P25106 whole entry): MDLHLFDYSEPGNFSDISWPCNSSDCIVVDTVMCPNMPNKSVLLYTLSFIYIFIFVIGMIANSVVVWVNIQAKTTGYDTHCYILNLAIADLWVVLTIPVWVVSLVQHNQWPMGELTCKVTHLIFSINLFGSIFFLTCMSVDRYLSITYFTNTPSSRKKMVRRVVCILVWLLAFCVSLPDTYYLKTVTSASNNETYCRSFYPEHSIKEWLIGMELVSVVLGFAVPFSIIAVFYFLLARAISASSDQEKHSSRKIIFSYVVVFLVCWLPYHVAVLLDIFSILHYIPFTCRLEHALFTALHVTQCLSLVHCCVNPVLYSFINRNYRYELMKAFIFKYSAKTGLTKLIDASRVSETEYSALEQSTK

IC50 [1]: 53 nM
IC50 [7]: 338 nM
Structure (SMILES): CC(=O)N[C@@H](CCCNC(=N)N)C(=O)N[C@@H](C)C(=O)N[C@@H]1CSSC[C@@H](C(=O)O)NC(=O)[C@H](Cc2ccccc2)NC(=O)[C@H](Cc2ccccc2)NC(=O)[C@H](CCCNC(=N)N)NC1=O (Ac-RA[dC]RFFC-OH; disulfide 3-7)

IC50 [1]: 210 nM
Structure (SMILES): CC(=O)N[C@@H](CCCNC(=N)N)C(=O)N[C@@H](C)C(=O)N[C@@H]1CSSC(C)(C)[C@@H](C(=O)O)NC(=O)[C@H](Cc2ccccc2)NC(=O)[C@H](Cc2ccc([N+](=O)[O-])cc2)NC(=O)[C@H](CCCNC(=N)N)NC1=O

IC50 [1]: 1530 nM
Structure (SMILES): CC(=O)N[C@@H](CCCNC(=N)N)C(=O)N[C@@H](C)C(=O)N[C@H]1C(=O)N[C@@H](CCCNC(=N)N)C(=O)N[C@@H](Cc2ccccc2)C(=O)N[C@@H](Cc2ccccc2)C(=O)N[C@H](C(=O)O)C(C)(C)SSC1(C)C

inhibition [8]: inactive
Structure (SMILES): c1cc(CN2CCCNCCNCCCNCC2)ccc1CN1CCCNCCNCCCNCC1

IC50 [1]: 1.5 nM
inhibition [9]: inactive
inhibition [10]: inactive
remaining at 0.25 h, 1000 µM [2]: 100%
remaining at 0.5 h, 1000 µM [3]: 100%
remaining at 1 h, 1000 µM [4]: 100%
remaining at 1.5 h, 1000 µM [5]: 100%
remaining at 2 h, 1000 µM [6]: 100%
inhibition [11]: Active
inhibition [12]: Active
inhibition [13]: inactive
Structure (SMILES): CC(=O)N[C@@H](CCCNC(=N)N)C(=O)N[C@@H](C)C(=O)N[C@@H]1CSSC(C)(C)[C@@H](C(=O)O)NC(=O)[C@H](Cc2cnc[nH]2)NC(=O)[C@H](Cc2ccc3ccccc3c2)NC(=O)[C@H](CCCNC(=N)N)NC1=O (Ac-RA[dC]R[2Nal]H[Pen]-OH; disulfide 3-7)

IC50 [1]: 1800 nM
Structure (SMILES): CC(=O)N[C@@H](CCCNC(=N)N)C(=O)N[C@@H](C)C(=O)N[C@@H]1CSSC(C)(C)[C@@H](C(=O)O)NC(=O)[C@H](Cc2ccc3ccccc3c2)NC(=O)[C@H](Cc2ccccc2)NC(=O)[C@H](CCCNC(=N)N)NC1=O

IC50 [1]: 40 nM
Structure (SMILES): CC(=O)N[C@@H](CCCNC(=N)N)C(=O)N[C@@H](C)C(=O)N[C@@H]1CSSC(C)(C)[C@@H](C(=O)O)NC(=O)[C@H](Cc2ccccc2)NC(=O)[C@H](Cc2ccccc2)NC(=O)[C@H](CCCNC(=N)N)NC1=O

IC50 [1]: > 10000 nM
Structure (SMILES): CC(=O)N[C@@H](CCCNC(=N)N)C(=O)N[C@@H](C)C(=O)N[C@H]1C(=O)N[C@@H](CCCNC(=N)N)C(=O)N[C@@H](Cc2ccccc2)C(=O)N[C@@H](Cc2ccccc2)C(=O)N[C@H](C(=O)O)CSSC1(C)C

IC50 [1]: > 10000 nM
Structure (SMILES): CC(=O)N[C@@H](CCCNC(=N)N)C(=O)N[C@@H](C)C(=O)N[C@@H]1CSSC(C)(C)[C@@H](C(=O)O)NC(=O)[C@H](Cc2ccc([N+](=O)[O-])cc2)NC(=O)[C@H](Cc2ccccc2)NC(=O)[C@H](CCCNC(=N)N)NC1=O

Continued, compound first:

Structure (SMILES): C[C@H](NC(=O)[C@@H](N)CCCNC(=N)N)C(=O)N[C@H]1CSSC[C@@H](C(=O)O)NC(=O)[C@H](Cc2ccccc2)NC(=O)[C@H](Cc2ccccc2)NC(=O)[C@H](CCCNC(=N)N)NC1=O (H-RACRFFC-OH; disulfide 3-7)
IC50 [1]: 6200 nM
remaining at 0.25 h, 1000 µM [2]: 67%
remaining at 0.5 h, 1000 µM [3]: 0%
remaining at 1 h, 1000 µM [4]: 0%
remaining at 1.5 h, 1000 µM [5]: 0%
remaining at 2 h, 1000 µM [6]: 0%

Structure (SMILES): CC(=O)N[C@@H](CCCNC(=N)N)C(=O)N[C@@H](C)C(=O)N[C@@H]1CSSC(C)(C)[C@@H](C(=O)O)NC(=O)[C@H](Cc2ccccc2)NC(=O)[C@H](Cc2ccc(Cl)cc2)NC(=O)[C@H](CCCNC(=N)N)NC1=O
IC50 [1]: 70 nM

Structure (SMILES): CC(=O)N[C@@H](CCCNC(=N)N)C(=O)N[C@@H](C)C(=O)N[C@@H]1CSSC(C)(C)[C@@H](C(=O)O)NC(=O)[C@H](Cc2ccccc2)NC(=O)[C@H](Cc2cnc[nH]2)NC(=O)[C@H](CCCNC(=N)N)NC1=O
IC50 [1]: > 10000 nM

Structure (SMILES): CC(=O)N[C@@H](CCCNC(=N)N)C(=O)N[C@@H](C)C(=O)N[C@@H]1CSSC(C)(C)[C@@H](C(=O)O)NC(=O)[C@H](Cc2ccc(Cl)cc2)NC(=O)[C@H](Cc2ccccc2)NC(=O)[C@H](CCCNC(=N)N)NC1=O
IC50 [1]: 1250 nM

Structure (SMILES): CC(=O)N[C@@H](CCCNC(=N)N)C(=O)N[C@@H](C)C(=O)N[C@@H]1CSSC(C)(C)[C@@H](C(=O)O)NC(=O)[C@H](Cc2ccccc2)NC(=O)[C@H](Cc2ccc(O)cc2)NC(=O)[C@H](CCCNC(=N)N)NC1=O
IC50 [1]: 2140 nM

Structure (SMILES): CC(=O)N[C@@H](CCCNC(=N)N)C(=O)N[C@@H](C)C(=O)N[C@@H]1CSSC(C)(C)[C@@H](C(=O)O)NC(=O)[C@H](Cc2ccccc2)NC(=O)[C@H](Cc2cccc3ccccc23)NC(=O)[C@H](CCCNC(=N)N)NC1=O
IC50 [1]: 3690 nM

Structure (SMILES): CC(=O)N[C@@H](CCCNC(=N)N)C(=O)N[C@@H](C)C(=O)N[C@@H]1CSSC(C)(C)[C@@H](C(=O)O)NC(=O)[C@H](Cc2ccccc2)NC(=O)[C@H](Cc2ccc3ccccc3c2)NC(=O)[C@H](CCCNC(=N)N)NC1=O
IC50 [1]: 22 nM

Structure (SMILES): CC(=O)N[C@@H](CCCNC(=N)N)C(=O)N[C@@H](C)C(=O)N[C@@H]1CSSC(C)(C)[C@@H](C(=O)O)NC(=O)[C@H](Cc2cnc[nH]2)NC(=O)[C@H](Cc2ccccc2)NC(=O)[C@H](CCCNC(=N)N)NC1=O
IC50 [1]: 6 nM

Structure (SMILES): N=C(N)NCCC[C@@H]1NC(=O)[C@@H](N)CSSC[C@@H](C(=O)O)NC(=O)[C@H](Cc2ccccc2)NC(=O)[C@H](Cc2ccccc2)NC1=O (H-CRFFC-OH; disulfide 1-5)
Drug metabolism (Serum [14]): Metabolite_Detected

Structure (SMILES): CC(=O)N[C@@H](CCCNC(=N)N)C(=O)N[C@@H](C)C(=O)N[C@@H]1CSSC(C)(C)[C@@H](C(=O)O)NC(=O)[C@H](Cc2ccc(O)cc2)NC(=O)[C@H](Cc2ccccc2)NC(=O)[C@H](CCCNC(=N)N)NC1=O
IC50 [1]: 360 nM

Structure (SMILES): CC(=O)N[C@@H](CCCNC(=N)N)C(=O)N[C@@H](C)C(=O)N[C@@H]1CSSC(C)(C)[C@@H](C(=O)O)NC(=O)[C@H](Cc2cccc3ccccc23)NC(=O)[C@H](Cc2ccccc2)NC(=O)[C@H](CCCNC(=N)N)NC1=O
IC50 [1]: 180 nM

Structure (SMILES): C[C@H](N)C(=O)N[C@H]1CSSC[C@@H](C(=O)O)NC(=O)[C@H](Cc2ccccc2)NC(=O)[C@H](Cc2ccccc2)NC(=O)[C@H](CCCNC(=N)N)NC1=O (H-ACRFFC-OH; disulfide 2-6)
Drug metabolism (Serum [15]): Metabolite_Detected
